Test results reported in ChEMBL document CHEMBL1124186, “Synthesis and evaluation of tylosin-related macrolides modified at the aldehyde function: a new series of orally effective antibiotics” (1988).
≈ marks a conversion by molar mass, not a printed value.

How the values were obtained:
Mus musculus [1] = assay: Peripheral plasma levels in mice after oral administration of 50 mg/kg dose for 0.5 hr; assay type: functional, organism-based; set-up: dose 50 mg/kg
Method in brief: (§1)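 Mice were given the compound orally and sampled for peripheral plasma at each time point. Plasma was assayed microbiologically against Micrococcus luteus seeded in Antibiotic Medium 1. Inhibition zone sizes were read, and concentrations were calculated from each compound's own standard curve. Each value is the mean of five mice per time point.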

Collinsella aerofaciens = assay: In vitro antimicrobial activity against anaerobic bacteria aerofaciens 1235; assay type: functional
Enterococcus faecium = assay: In vitro antimicrobial activity against Streptococcus faecium X66; assay type: functional, streptococcus fae-cium
Streptococcus [2] = assay: In vitro antimicrobial activity against aerobic bacteria Streptococcus D 9960; assay type: functional
Clostridioides difficile = assay: In vitro antimicrobial activity against anaerobic bacteria Clostridium difficile 2994; assay type: functional
[3] = tested on: Peptostreptococcus anaerobius; assay: In vitro antimicrobial activity against anaerobic bacteria eubacterium peptostreptococcus anaerobius 1428,; assay type: functional
Mus musculus [4] = assay: Peripheral plasma levels in mice after oral administration of 100 mg/kg dose for 4 hr; assay type: functional, organism-based; set-up: dose 100 mg/kg; method in brief: as §1
Bacteroides fragilis [5] = assay: In vitro antimicrobial activity against anaerobic bacteria bacteroides fragilis 1877; assay type: functional
Mus musculus [6] = assay: Peripheral plasma levels in mice after oral administration of 50 mg/kg dose for 1 hr; assay type: functional, organism-based; set-up: dose 50 mg/kg; method in brief: as §1
[7] = tested on: Fusobacterium necrophorum; assay: In vitro antimicrobial activity against anaerobic bacteria usobacterium necrophorum 6054A; assay type: functional
Haemophilus influenzae [8] = assay: In vitro antimicrobial activity against aerobic bacteria Haemophilus influenzae 76; assay type: functional
[9] = tested on: Prevotella melaninogenica; assay: In vitro antimicrobial activity against anaerobic bacteria bacteroides melaninogenicus 2736; assay type: functional
Staphylococcus aureus [10] = assay: In vitro antimicrobial activity against aerobic bacteria Staphylococcus aureus X400; assay type: functional
Fusobacterium = assay: In vitro antimicrobial activity against anaerobic bacteria fusobacterium symbiosum 1470; assay type: functional
[11] = tested on: Haemophilus parainfluenzae; assay: In vitro antimicrobial activity against aerobic bacteria Haemophilus parainfluenzae 9796; assay type: functional
Staphylococcus aureus [12] = assay: In vitro antimicrobial activity against aerobic bacteria Staphylococcus aureus V135; assay type: functional
Staphylococcus aureus [13] = assay: In vitro antimicrobial activity against aerobic bacteria Staphylococcus aureus 513E; assay type: functional
Haemophilus influenzae [14] = assay: In vitro antimicrobial activity against aerobic bacteria Haemophilus influenzae MX366,; assay type: functional
Mus musculus [15] = assay: Peripheral plasma levels in mice after oral administration of 100 mg/kg dose for 0.5 hr; assay type: functional, organism-based; set-up: dose 100 mg/kg; method in brief: as §1
Mus musculus [16] = assay: Peripheral plasma levels in mice after oral administration of 100 mg/kg dose for 0.25 hr; assay type: functional, organism-based; set-up: dose 100 mg/kg; method in brief: as §1
Mus musculus [17] = assay: Peripheral plasma levels in mice after oral administration of 50 mg/kg dose for 0.25 hr; assay type: functional, organism-based; set-up: dose 50 mg/kg; method in brief: as §1
Staphylococcus aureus [18] = assay: In vitro antimicrobial activity against Staphylococcus aureus X1; assay type: functional
Streptococcus pneumoniae [19] = assay: In vivo effective dose against experimental infections in mice Streptococcus pneumoniae park when administered orally; assay type: functional; settings: po
Clostridium septicum = assay: In vitro antimicrobial activity against anaerobic bacteria clostridium septicum 1128; assay type: functional
Streptococcus [20] = assay: In vitro antimicrobial activity against aerobic bacteria Streptococcus D 8043; assay type: functional
[21] = tested on: Staphylococcus epidermidis; assay: In vitro antimicrobial activity against Staphylococcus epidermidis EPI1; assay type: functional
Streptococcus pneumoniae [22] = assay: In vivo effective dose against experimental infections in mice Streptococcus pneumoniae administered sc; assay type: functional
[23] = tested on: Bacteroides thetaiotaomicron; assay: In vitro antimicrobial activity against anaerobic bacteria bacteroides thetaiotaomicron 1438; assay type: functional
Chlamydia trachomatis = assay: In vitro antimicrobial activity against chlamydia trachomatis.; assay type: functional
[24] = tested on: Prevotella melaninogenica; assay: In vitro antimicrobial activity against anaerobic bacteria bacteroides melaninogenicus 1856,; assay type: functional
Streptococcus [25] = assay: In vitro antimicrobial activity against aerobic bacteria Streptococcus B 14; assay type: functional
Haemophilus influenzae [26] = assay: In vitro antimicrobial activity against aerobic bacteria Haemophilus influenzae 465; assay type: functional
[27] = tested on: Staphylococcus epidermidis; assay: In vitro antimicrobial activity against aerobic bacteria Streptococcus epi 270; assay type: functional
Eikenella corrodens = assay: In vitro antimicrobial activity against anaerobic bacteria bacteroides corrodens 1874; assay type: functional
Anaerococcus prevotii = assay: In vitro antimicrobial activity against anaerobic bacteria peptococcus prevoti 1281; assay type: functional
Bacteroides fragilis [28] = assay: In vitro antimicrobial activity against anaerobic bacteria bacteroides fragilis 1936B,; assay type: functional
Staphylococcus aureus [29] = assay: In vitro antimicrobial activity against aerobic bacteria Staphylococcus aureus V140,; assay type: functional
Mus musculus [30] = assay: Peripheral plasma levels in mice after oral administration of 100 mg/kg dose for 1 hr; assay type: functional, organism-based; set-up: dose 100 mg/kg; method in brief: as §1
[31] = In vitro antimicrobial activity against anaerobic bacteria peptostreptococcus intermedius 1264; assay type: functional
Phocaeicola vulgatus = assay: In vitro antimicrobial activity against anaerobic bacteria bacteroides vulgatus 1211; assay type: functional
Mus musculus [32] = assay: Peripheral plasma levels in mice after oral administration of 50 mg/kg dose for 2 hr; assay type: functional, organism-based; set-up: dose 50 mg/kg; method in brief: as §1
Mus musculus [33] = assay: Peripheral plasma levels in mice after oral administration of 50 mg/kg dose for 4 hr; assay type: functional, organism-based; set-up: dose 50 mg/kg; method in brief: as §1
Streptococcus [34] = assay: In vitro antimicrobial activity against aerobic bacteria Streptococcus D 2041; assay type: functional
Mus musculus [35] = assay: Peripheral plasma levels in mice after oral administration of 100 mg/kg dose for 2 hr; assay type: functional, organism-based; set-up: dose 100 mg/kg; method in brief: as §1
[36] = tested on: Staphylococcus epidermidis; assay: In vitro antimicrobial activity against aerobic bacteria Streptococcus epi 222; assay type: functional
Bacteroides fragilis [37] = assay: In vitro antimicrobial activity against anaerobic bacteria bacteroides fragilis 111; assay type: functional
Streptococcus pneumoniae [38] = assay: In vitro antimicrobial activity against aerobic bacteria Streptococcus pneumoniae B1-438; assay type: functional, streptococcus pneum
Staphylococcus aureus [39] = assay: In vitro antimicrobial activity against aerobic bacteria Staphylococcus aureus V41; assay type: functional
Clostridium perfringens = assay: In vitro antimicrobial activity against anaerobic bacteria clostridium perfringens 81,; assay type: functional
Cutibacterium acnes = assay: In vitro antimicrobial activity against anaerobic bacteria propionibacterium acnes 79; assay type: functional
[40] = tested on: Peptoniphilus asaccharolyticus; assay: In vitro antimicrobial activity against anaerobic bacteria peptococcus asaccharolyticus 1302; assay type: functional
Haemophilus influenzae [41] = assay: In vitro antimicrobial activity against Haemophilus influenzae.; assay type: functional
Streptococcus [42] = assay: In vitro antimicrobial activity against aerobic bacteria Streptococcus B 5; assay type: functional

In the case of `CC[C@H]1OC(=O)C[C@@H](O)[C@H](C)[C@@H](O[C@@H]2O[C@H](C)[C@@H](O)[C@H](N(C)C)[C@H]2O)[C@@H](CCOc2ccc(C(=O)c3ccccc3)cc2)C[C@@H](C)C(=O)/C=C/C(C)=C/[C@@H]1CO[C@@H]1O[C@H](C)[C@@H](O)[C@@H](OC)[C@H]1OC`, the Concentration (Mus musculus [1]) is reported as 0.4 µg/mL, the MIC (Collinsella aerofaciens) is reported as < 0.5 µg/mL and the MIC (Enterococcus faecium) is reported as 0.25 µg/mL (≈ 0.262 µM). For the same compound, the MIC (Streptococcus [2]) was 0.5 µg/mL (≈ 0.524 µM), the MIC (Clostridioides difficile) was < 0.5 µg/mL and the MIC [3] was < 0.5 µg/mL. For the same compound, the Concentration (Mus musculus [4]) was 1.2 µg/mL, the MIC (Bacteroides fragilis [5]) was 2 µg/mL (≈ 2.1 µM) and the Concentration (Mus musculus [6]) was 0.1 µg/mL. For the same compound, the MIC [7] was 4 µg/mL (≈ 4.19 µM), the MIC (Haemophilus influenzae [8]) was 16 µg/mL (≈ 16.8 µM) and the MIC [9] was 2 µg/mL (≈ 2.1 µM). The MIC (Staphylococcus aureus [10]) was 0.25 µg/mL (≈ 0.262 µM), the MIC (Fusobacterium) was 2 µg/mL (≈ 2.1 µM) and the MIC [11] was 32 µg/mL (≈ 33.5 µM). For the same compound, the MIC (Staphylococcus aureus [12]) was 0.5 µg/mL (≈ 0.524 µM), the MIC (Staphylococcus aureus [13]) was 0.25 µg/mL (≈ 0.262 µM) and the MIC (Haemophilus influenzae [14]) was 16 µg/mL (≈ 16.8 µM). The Concentration (Mus musculus [15]) was 1.1 µg/mL, the Concentration (Mus musculus [16]) was 1.3 µg/mL and the Concentration (Mus musculus [17]) was 0.1 µg/mL. For the same compound, the MIC (Staphylococcus aureus [18]) was 0.25 µg/mL (≈ 0.262 µM), the ED50 (Streptococcus pneumoniae [19]) was > 50 mg/kg and the MIC (Clostridium septicum) was < 0.5 µg/mL. The MIC (Streptococcus [20]) was 0.25 µg/mL (≈ 0.262 µM), the MIC [21] was 0.25 µg/mL (≈ 0.262 µM) and the ED50 (Streptococcus pneumoniae [22]) was > 20 mg/kg. The MIC [23] was 4 µg/mL (≈ 4.19 µM), the MIC (Chlamydia trachomatis) was > 2 µg/mL and the MIC [24] was < 0.5 µg/mL. For the same compound, the MIC (Streptococcus [25]) was 1 µg/mL (≈ 1.05 µM), the MIC (Haemophilus influenzae [26]) was 32 µg/mL (≈ 33.5 µM) and the MIC [27] was > 128 µg/mL. It also gave an MIC (Eikenella corrodens) of 2 µg/mL (≈ 2.1 µM), an MIC (Anaerococcus prevotii) of 2 µg/mL (≈ 2.1 µM) and an MIC (Bacteroides fragilis [28]) of 4 µg/mL (≈ 4.19 µM). The MIC (Staphylococcus aureus [29]) was 0.5 µg/mL (≈ 0.524 µM), the Concentration (Mus musculus [30]) was 2.3 µg/mL and the MIC [31] was < 0.5 µg/mL. For the same compound, the MIC (Phocaeicola vulgatus) was < 0.5 µg/mL, the Concentration (Mus musculus [32]) was 1.8 µg/mL and the Concentration (Mus musculus [33]) was 0.8 µg/mL. For the same compound, the MIC (Streptococcus [34]) was 0.5 µg/mL (≈ 0.524 µM), the Concentration (Mus musculus [35]) was 2 µg/mL and the MIC [36] was 0.12 µg/mL (≈ 0.126 µM). The MIC (Bacteroides fragilis [37]) was 2 µg/mL (≈ 2.1 µM), the MIC (Streptococcus pneumoniae [38]) was 128 µg/mL (≈ 134 µM) and the MIC (Staphylococcus aureus [39]) was 0.25 µg/mL (≈ 0.262 µM). The MIC (Clostridium perfringens) was < 0.5 µg/mL, the MIC (Cutibacterium acnes) was < 0.5 µg/mL and the MIC [40] was < 0.5 µg/mL. The MIC (Haemophilus influenzae [41]) was 16 µg/mL (≈ 16.8 µM) and the MIC (Streptococcus [42]) was 1 µg/mL (≈ 1.05 µM).
